Data on one molecule can be found in ChEMBL document CHEMBL2010792, “Novel glycolipid TLR2 ligands of the type Pam2Cys-α-Gal: synthesis and biological properties” (Eur J Med Chem, 2012).

The source made the active and inactive calls. The rule behind the calls is not given here.

For one test, the system named is NKT. Nature of the test: Immunostimulatory activity in activated NKT cells assessed as induction of IFNgamma production. The class given is functional, cell-based.
Settings: not given
Take `CCCCCCCCCCCCCCCC(=O)N[C@@H](CSC[C@@H](COC(=O)CCCCCCCCCCCCCCC)OC(=O)CCCCCCCCCCCCCCC)C(=O)N[C@@H](C)C(=O)NCC(=O)O`: the outcome was inactive.

The species entered for the next test is Mus musculus. Nature of the test: Immunostimulatory activity in BALB/c mouse B cells assessed as induction of cell proliferation after 3 days by [3H]-thymidine incorporation assay. Format: functional.
Settings: not given
In outline:
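B cells were purified from female BALB/c spleens by negative selection (anti-CD11b, GR1, CD4 and CD8 mAbs plus magnetic beads; >90% B cells) and seeded at 1×10^5/well. Culture was in RPMI 1640 with 10% FCS, gentamicin, 10 mM HEPES and 0.05 mM 2-mercaptoethanol, across increasing agonist doses. [3H]-thymidine was added at 48 h and cells harvested 18 h later. Stimulation index = mean cpm stimulated / unstimulated; triplicates.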
As to `CCCCCCCCCCCCCCCC(=O)N[C@@H](CSC[C@@H](COC(=O)CCCCCCCCCCCCCCC)OC(=O)CCCCCCCCCCCCCCC)C(=O)N[C@@H](C)C(=O)NCC(=O)O`, the Activity entry is “Dose-dependent effect”.

The target of a further test is Toll-like receptor 2 (Homo sapiens) (UniProt O60603). Put plainly: Agonist activity at TLR2 in human THP1-Blue-CD14 cells transfected with pSEAP-NF-kappaB assessed as secreted embryonic alkaline phosphatase activity treated with PBS containing 2% DMSO formulation after 19 hrs by quanti-blue colorimetric assay. The class given is functional, cell-based. As to conditions: THP-1.
Toll-like receptor 2 (Homo sapiens), sequence (O60603 whole entry): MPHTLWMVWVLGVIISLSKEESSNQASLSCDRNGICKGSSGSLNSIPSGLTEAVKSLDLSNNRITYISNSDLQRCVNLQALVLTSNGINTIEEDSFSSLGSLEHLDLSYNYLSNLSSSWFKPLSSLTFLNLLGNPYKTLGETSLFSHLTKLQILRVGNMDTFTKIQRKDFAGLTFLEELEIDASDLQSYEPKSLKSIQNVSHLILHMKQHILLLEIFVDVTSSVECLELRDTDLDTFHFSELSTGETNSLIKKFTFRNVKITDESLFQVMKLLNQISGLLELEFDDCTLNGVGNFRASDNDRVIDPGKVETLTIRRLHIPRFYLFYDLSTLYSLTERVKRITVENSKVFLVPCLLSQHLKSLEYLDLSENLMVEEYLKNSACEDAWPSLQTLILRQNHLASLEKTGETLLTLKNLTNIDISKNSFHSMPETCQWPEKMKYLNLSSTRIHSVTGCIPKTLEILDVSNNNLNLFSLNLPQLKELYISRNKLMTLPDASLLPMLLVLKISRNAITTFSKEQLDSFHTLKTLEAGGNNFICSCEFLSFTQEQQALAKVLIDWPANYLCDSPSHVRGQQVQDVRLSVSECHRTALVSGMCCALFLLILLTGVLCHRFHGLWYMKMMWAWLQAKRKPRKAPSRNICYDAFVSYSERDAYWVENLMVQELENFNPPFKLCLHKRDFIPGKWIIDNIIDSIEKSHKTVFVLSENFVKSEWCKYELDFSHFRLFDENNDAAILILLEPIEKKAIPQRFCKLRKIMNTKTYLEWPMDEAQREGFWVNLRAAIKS
As to `CCCCCCCCCCCCCCCC(=O)N[C@@H](CSC[C@@H](COC(=O)CCCCCCCCCCCCCCC)OC(=O)CCCCCCCCCCCCCCC)C(=O)N[C@@H](C)C(=O)NCC(=O)O`, the outcome was Active.

A further test shares this target. Nature of the test: Agonist activity at TLR2 in human HEK-Blue-2 cells. The class given is functional, cell-based.
Settings: not given
Turning to `CCCCCCCCCCCCCCCC(=O)N[C@@H](CSC[C@@H](COC(=O)CCCCCCCCCCCCCCC)OC(=O)CCCCCCCCCCCCCCC)C(=O)N[C@@H](C)C(=O)NCC(=O)O`, the outcome was Active.

Tested on in the next test: not listed separately
Put plainly: Induction of dendritic cell maturation in mouse D1 cells assessed as upregulation of CD40, CD54, CD80 and CD86 expression at 2.5 ug/ml after 48 hrs by flow cytometry in presence of polymyxin B. The class given is functional, cell-based.
Settings: not given
In outline:
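D1 cells were kept in IMDM with 10% heat-decomplemented FCS, penicillin (100 IU/mL), 2 mM L-glutamine and GM-CSF (20 ng/mL). They were seeded at 2×10^5 cells/mL for 48 h, then given fresh medium with compound (DMSO/PBS 2/98) plus polymyxin B, except LPS wells, for 48 h. Cells were harvested in PBS with 2 mM EDTA, stained 20 min at 4 °C and analysed by flow cytometry.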
As to `CCCCCCCCCCCCCCCC(=O)N[C@@H](CSC[C@@H](COC(=O)CCCCCCCCCCCCCCC)OC(=O)CCCCCCCCCCCCCCC)C(=O)N[C@@H](C)C(=O)NCC(=O)O`, the result was Active.

The species named for a further test is Mus musculus. Nature of the test: Immunostimulatory activity in BALB/c mouse splenocytes assessed as induction of cell proliferation up to 1000 ng/ml after 3 days by [3H]-thymidine incorporation assay. The class given is functional. To be noted: Splenocyte. In outline: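 Spleen cells from female BALB/c mice (2×10^5/well) were cultured with agonist at 0–1000 ng/mL in RPMI 1640 containing 10% FCS, gentamicin, 10 mM HEPES and 0.05 mM 2-mercaptoethanol. [3H]-thymidine was added after 48 h, with harvest 18 h later. Result is a stimulation index (mean cpm stimulated / unstimulated) from triplicate wells.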
As to `CCCCCCCCCCCCCCCC(=O)N[C@@H](CSC[C@@H](COC(=O)CCCCCCCCCCCCCCC)OC(=O)CCCCCCCCCCCCCCC)C(=O)N[C@@H](C)C(=O)NCC(=O)O`, the result was Active.

Another test is filed under the species Mus musculus. Nature of the test: Immunostimulatory activity in BALB/c mouse splenocytes assessed as induction of IL-6 secretion after 30 hrs by double-sandwich ELISA. The class given is functional. To be noted: Splenocyte. The gist of the method: (§1)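 BALB/c splenocytes (2×10^5/well) were exposed to increasing agonist doses in supplemented RPMI 1640. Supernatants were collected at 30 h, stored at −20 °C, and assayed by double-sandwich ELISA. Values are pg/mL, mean of duplicates; detection limit 15 pg/mL for both IL-6 and TNF-α.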
On to `CCCCCCCCCCCCCCCC(=O)N[C@@H](CSC[C@@H](COC(=O)CCCCCCCCCCCCCCC)OC(=O)CCCCCCCCCCCCCCC)C(=O)N[C@@H](C)C(=O)NCC(=O)O`, for which the Activity result is “Dose-dependent effect”.

The next test deals with NKT. Nature of the test: Immunostimulatory activity in activated NKT cells assessed as induction of cell proliferation in presence of mAb directed CD1d molecules. The class given is functional, cell-based.
Settings: not given
For the molecule `CCCCCCCCCCCCCCCC(=O)N[C@@H](CSC[C@@H](COC(=O)CCCCCCCCCCCCCCC)OC(=O)CCCCCCCCCCCCCCC)C(=O)N[C@@H](C)C(=O)NCC(=O)O`, the result was Active.

The next test has as its target Toll-like receptor 2 (Homo sapiens) (UniProt O60603). Nature of the test: Agonist activity at TLR2 in human THP1-Blue-CD14 cells transfected with pSEAP-NF-kappaB assessed as secreted embryonic alkaline phosphatase activity treated with PC/PG/Chol liposomes formulation at 10 uM after 19 hrs by quanti-blue colorimetric assay in presence of anti-mTLR2 antibody. The class given is functional, cell-based. To be noted: THP-1. The gist of the method: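 TLR2 in THP1-Blue-CD14 cells was neutralised with an anti-mTLR2 monoclonal antibody (100 ng/well) for 10 min before liposome-formulated agonist was added. Cells were incubated 19 h at 37 °C, and SEAP in supernatant was read by Quanti-Blue colorimetry (2 h, 37 °C, OD 595 nm). Activity was compared with cells lacking antibody; triplicates.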
Turning to `CCCCCCCCCCCCCCCC(=O)N[C@@H](CSC[C@@H](COC(=O)CCCCCCCCCCCCCCC)OC(=O)CCCCCCCCCCCCCCC)C(=O)N[C@@H](C)C(=O)NCC(=O)O`, the result was inactive.

The next test is filed under the species Mus musculus. Nature of the test: Immunostimulatory activity in BALB/c mouse splenocytes assessed as induction of TNFalpha secretion after 30 hrs by double-sandwich ELISA. Format: functional. As to conditions: Splenocyte. In outline: as §1
For `CCCCCCCCCCCCCCCC(=O)N[C@@H](CSC[C@@H](COC(=O)CCCCCCCCCCCCCCC)OC(=O)CCCCCCCCCCCCCCC)C(=O)N[C@@H](C)C(=O)NCC(=O)O`, the Activity result is “Dose-dependent effect”.

In a further test the test system is NKT. Nature of the test: Immunostimulatory activity in activated NKT cells assessed as induction of IL-4 production. The class given is functional, cell-based.
Settings: not given
`CCCCCCCCCCCCCCCC(=O)N[C@@H](CSC[C@@H](COC(=O)CCCCCCCCCCCCCCC)OC(=O)CCCCCCCCCCCCCCC)C(=O)N[C@@H](C)C(=O)NCC(=O)O`: the result was inactive.

The next test concerns the target Toll-like receptor 2 (Homo sapiens) (UniProt O60603). Nature of the test: Agonist activity at TLR2 in human THP1-Blue-CD14 cells transfected with pSEAP-NF-kappaB assessed as secreted embryonic alkaline phosphatase activity treated with PC/PG/Chol liposomes formulation after 19 hrs by quanti-blue colorimetric assay. Format: functional, cell-based. To be noted: THP-1. In outline: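 THP1-Blue-CD14 cells were grown in RPMI 1640 with glucose (4.5 mg/mL) and 10% endotoxin-free FBS at 37 °C, 5% CO2. They were plated at 1.5×10^6 cells/mL and exposed to compounds formulated in PC/PG/Chol liposomes for 19 h at 37 °C. Supernatant was then mixed with Quanti-Blue reagent for 2 h at 37 °C and OD read at 595 nm. Controls were LPS (positive) and blank PC/PG/cholesterol (80/20/50) liposomes (negative); triplicates.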
For the molecule `CCCCCCCCCCCCCCCC(=O)N[C@@H](CSC[C@@H](COC(=O)CCCCCCCCCCCCCCC)OC(=O)CCCCCCCCCCCCCCC)C(=O)N[C@@H](C)C(=O)NCC(=O)O`, the outcome was Active.
